In ChEMBL document CHEMBL3098112, “Synthesis and evaluation of spiroisoxazoline oxindoles as anticancer agents” (Bioorg Med Chem, 2014):
Calls of active or inactive are those of the source. The calls are words filed in the database; no cut-off is given here.

Tests used:
[1] = tested on: HepG2; assay: Antiproliferative activity against human HepG2 cells after 24 hrs by MTS assay; type: functional; conditions: HepG2, 24 h
Summary of the method: (§1)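 Cells plated (1×10^5 cells/mL) and treated about 24 h later with compounds in DMSO diluted in medium, 0.5 to 200 µM; viability read 24 h after treatment by MTS, absorbance 490 nm. GI50 from non-linear regression; mean ± SEM of three independent experiments. HCT116 and SW620 in McCoy's 5A, HepG2 in DMEM, all with 10% FBS, 37 °C, 5% CO2.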

[2] = tested on: HCT-116; assay: Antiproliferative activity against human HCT116 cells expressing p53 after 24 hrs by MTS assay; type: functional; conditions: HCT-116, 24 h; summary of the method: as §1
[3] = target: T1, Tumour suppressor p53/oncoprotein Mdm2 (Homo sapiens) (UniProt P04637+Q00987); assay: Inhibition of p53-MDM2 (unknown origin) interaction expressed in p53-deficient human HCT116 cells at 10 to 50 uM after 24 hrs by BiFC-based FACS flow cytometric analysis; type: cell-based; conditions: HCT-116
Summary of the method: (§2)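 HCT116 p53-/- cells co-transfected with V1-p53/MDM2-V2 BiFC plasmids (1 µg each, Lipofectamine 2000). Medium replaced 4–6 h post-transfection and compounds in DMSO added. Cells harvested at 24 h with accutase, resuspended in PBS, and complementation fluorescence measured by flow cytometry; n = 3.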

[4] = tested on: SW-620; assay: Antiproliferative activity against human SW620 cells expressing p53 mutant after 24 hrs by MTS assay; type: functional; conditions: SW-620, 24 h; summary of the method: as §1
[5] = tested on: HCT-116; assay: Antiproliferative activity against p53-deficient human HCT116 cells after 24 hrs by MTS assay; type: functional; conditions: HCT-116, 24 h; summary of the method: as §1
[6] = Chemical stability in phosphate buffer at pH 7.4 up to 72 hrs by HPLC analysis; type: physicochemical; conditions: pH 7.4, 72 h
Summary of the method: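 12.5 µL of 10^-2 M DMSO stock added to 2.5 mL potassium phosphate buffer (pH 7.4, 0.5 M) at 37 °C; aliquots taken at intervals into acetonitrile and analysed by RP-18 HPLC (acetonitrile/water 70:30, 1 mL/min, UV 260 nm, 25 °C) over 72 h.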

[7] = Half life in Sprague-Dawley rat liver microsomes by HPLC analysis in presence of NADPH-regenerating system; type: ADME
Summary of the method: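 Male Sprague–Dawley pooled liver microsomes in potassium phosphate pH 7.4 with NADPH regenerating system, preincubated 5 min at 37 °C. Reaction started with 4 µL of 10^-3 M DMSO stock. Aliquots quenched in acetonitrile, centrifuged, and supernatant analysed by RP-18 HPLC at 260 nm for half-life.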

[8] = tested on: Plasma; assay: Metabolic stability in human plasma up to 72 hrs by HPLC analysis; type: ADME, cell-free
[9] = tested on: HCT-116; assay: Induction of apoptosis in p53-deficient human HCT116 cells assessed as increase in PARP cleavage after 24 hrs by Western blotting analysis; type: functional, cell-based; conditions: in the assay text read “p53 wild-type” for “p53-deficient”
[10] = tested on: HCT-116; assay: Induction of apoptosis in p53-deficient human HCT116 cells assessed as caspase 3 activation after 24 hrs by Western blotting analysis; type: functional, cell-based; conditions: in the assay text read “p53 wild-type” for “p53-deficient”
Summary of the method: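 HCT116 p53-/- cells seeded at 3×10^5 cells/mL and exposed to vehicle or compound at 25 and 50 µM for 24 h. Whole-cell extracts (60–80 µg) run on 8% and 14% SDS-PAGE and immunoblotted for caspase-3 or PARP-1/2. Bands quantified by densitometry and normalized to β-actin; three independent experiments.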

[11] = target: T1, Tumour suppressor p53/oncoprotein Mdm2 (Homo sapiens); assay: Inhibition of p53-MDM2 (unknown origin) interaction expressed in p53-deficient human HCT116 cells at 25 to 50 uM after 24 hrs by BiFC-based FACS flow cytometric analysis; type: cell-based; conditions: HCT-116; summary of the method: as §2

T1 sequence (P04637 whole entry, looked up): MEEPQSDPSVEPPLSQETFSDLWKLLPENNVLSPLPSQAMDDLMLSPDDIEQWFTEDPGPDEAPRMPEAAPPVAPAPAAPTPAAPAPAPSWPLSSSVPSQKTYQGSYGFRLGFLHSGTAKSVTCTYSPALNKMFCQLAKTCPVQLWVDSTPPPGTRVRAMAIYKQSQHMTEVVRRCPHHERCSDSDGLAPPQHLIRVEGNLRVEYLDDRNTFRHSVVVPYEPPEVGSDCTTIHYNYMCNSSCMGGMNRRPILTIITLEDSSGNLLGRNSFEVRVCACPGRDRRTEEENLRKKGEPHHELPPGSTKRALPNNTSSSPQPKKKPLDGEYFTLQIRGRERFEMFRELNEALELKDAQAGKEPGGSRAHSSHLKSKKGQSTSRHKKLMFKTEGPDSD
T1 sequence (Q00987 whole entry, looked up): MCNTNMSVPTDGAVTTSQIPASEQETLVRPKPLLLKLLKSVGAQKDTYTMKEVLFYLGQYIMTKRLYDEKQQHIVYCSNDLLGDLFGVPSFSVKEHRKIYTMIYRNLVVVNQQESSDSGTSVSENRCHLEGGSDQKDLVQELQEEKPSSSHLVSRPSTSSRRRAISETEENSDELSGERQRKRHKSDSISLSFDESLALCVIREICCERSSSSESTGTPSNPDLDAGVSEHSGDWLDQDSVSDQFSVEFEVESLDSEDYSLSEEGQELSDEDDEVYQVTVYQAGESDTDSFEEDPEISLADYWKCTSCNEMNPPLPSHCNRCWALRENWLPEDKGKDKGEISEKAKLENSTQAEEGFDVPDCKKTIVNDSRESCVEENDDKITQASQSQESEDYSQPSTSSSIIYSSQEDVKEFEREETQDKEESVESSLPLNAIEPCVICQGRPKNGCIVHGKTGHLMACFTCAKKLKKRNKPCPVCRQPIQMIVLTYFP

Structure (SMILES)	GI50 [1]	GI50 [2]	GI50 [4]	GI50 [5]	also measured
O=C1Nc2ccccc2[C@]12ON=C(c1ccccc1)[C@H]2c1ccccc1 (relative stereo)	> 100 µM	–	–	–	–
COc1ccc([C@@H]2C(c3ccccc3)=NO[C@@]23C(=O)Nc2ccccc23)cc1 (relative stereo)	> 100 µM	–	–	–	–
COc1ccc([C@@H]2C(c3ccccc3)=NO[C@@]23C(=O)N(C)c2ccccc23)cc1 (relative stereo)	> 100 µM	–	–	–	–
COc1ccc(C2=NO[C@@]3(C(=O)Nc4ccccc43)[C@@H]2c2ccc(OC)cc2)cc1 (relative stereo)	> 100 µM	–	–	–	–
O=C1Nc2cc(Cl)ccc2[C@]12ON=C(c1ccccc1)[C@H]2c1ccccc1 (relative stereo)	37.1 µM	39.8 µM	48.9 µM	48.2 µM	inhibition [3]: Active
COc1ccccc1C1=NO[C@@]2(C(=O)Nc3cc(Cl)ccc32)[C@@H]1c1ccccc1 (relative stereo)	35.7 µM	30.5 µM	36.7 µM	35.6 µM	–
COc1ccc(C2=NO[C@@]3(C(=O)Nc4cc(Cl)ccc43)[C@@H]2c2ccc(OC)cc2)cc1 (relative stereo)	> 100 µM	–	–	–	–
O=C1Nc2cc(Br)ccc2[C@]12ON=C(c1ccccc1)[C@H]2c1ccccc1 (relative stereo)	32.8 µM	35 µM	39.6 µM	40.6 µM	–
COc1ccc(C2=NO[C@@]3(C(=O)Nc4cc(Br)ccc43)[C@@H]2c2ccccc2)cc1 (relative stereo)	31.7 µM	33.4 µM	40.4 µM	39 µM	Stability [6]: Stable; half-life [7]: 3.62 h; Stability [8]: Stable
COc1ccc(C2=N[C@@H](c3ccc(Cl)cc3)[C@@H](c3ccc(Cl)cc3)N2C(=O)N2CCNC(=O)C2)c(OC(C)C)c1 [NUTLIN-3]	51.3 µM	–	–	52.3 µM	–

Second part, led by results:

GI50 [1]	GI50 [2]	GI50 [4]	GI50 [5]	Structure (SMILES)	also measured
52.1 µM	–	–	–	O=C1Nc2ccccc2[C@]12ON=C(c1ccc([N+](=O)[O-])cc1)[C@H]2c1ccccc1 (relative stereo)	–
77.8 µM	–	–	–	COc1ccc(C2=NO[C@@]3(C(=O)Nc4ccccc43)[C@@H]2c2ccccc2)cc1 (relative stereo)	–
83.6 µM	–	–	–	O=C1Nc2ccc([N+](=O)[O-])cc2[C@]12ON=C(c1ccccc1)[C@H]2c1ccccc1 (relative stereo)	–
53.1 µM	–	–	–	COc1ccc(C2=NO[C@@]3(C(=O)Nc4ccc([N+](=O)[O-])cc43)[C@@H]2c2ccccc2)cc1 (relative stereo)	–
55.5 µM	–	–	–	O=C1Nc2c(Cl)cccc2[C@]12ON=C(c1ccc([N+](=O)[O-])cc1)[C@H]2c1ccccc1 (relative stereo)	–
55.8 µM	–	–	–	COc1ccc(C2=NO[C@@]3(C(=O)Nc4c(Cl)cccc43)[C@@H]2c2ccccc2)cc1 (relative stereo)	–
38.1 µM	34.7 µM	53.2 µM	40.1 µM	COc1ccc(C2=NO[C@@]3(C(=O)Nc4cc(Cl)ccc43)[C@@H]2c2ccccc2)cc1 (relative stereo)	Stability [6]: Stable; half-life [7]: 3.15 h; Stability [8]: Stable; Activity [9]: Dose-dependent effect; Activity [10]: Dose-dependent effect; inhibition [11]: Active
33.8 µM	32.4 µM	33.5 µM	39 µM	O=C1Nc2cc(Cl)ccc2[C@]12ON=C(c1ccc([N+](=O)[O-])cc1)[C@H]2c1ccccc1 (relative stereo)	–
29.1 µM	26.6 µM	31.6 µM	30.6 µM	Cc1ccc(C2=NO[C@@]3(C(=O)Nc4cc(Cl)ccc43)[C@@H]2c2ccccc2)cc1 (relative stereo)	Activity [9]: Dose-dependent effect; Activity [10]: Dose-dependent effect; inhibition [11]: Active
